Non-standard residues stand in square brackets, D forms with d. Residues, ends and D or L forms follow the SMILES beside them. *: point of attachment. Biotin = O=C1N[C@H]2[C@H](CS[C@H]2CCCCC(=O)*)N1; pY = N[C@@H](Cc1ccc(OP(=O)(O)O)cc1)C(=O)O
Tests used:
Assay in all cases: Biacore
Assay type in all cases: binding
[1] = biological target: human LCK SH3-SH2 (Homo sapiens, UniProt P06239)
How it was run: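 Recombinant human LCK SH3-SH2 (aa 58–230), N-terminal His-tagged, nickel-agarose purified, gel-filtered; concentration from A280 using a theoretical extinction coefficient. BIAcore 3000 at 37 °C: ~3000 RU streptavidin amine-coupled to CM5 captured biotinylated peptides (CD2 proline-rich peptides ~100 RU; phospho-CD244 ITSM1 ~25 RU). Protein passed at various concentrations; equilibrium binding fitted for Kd against a control flow cell.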

[2] = biological target: T1, human PLC-γ1 SH2 N+C (Homo sapiens, UniProt P19174); details: ratio of SPR affinities, PLC-γ1 SH2 N+C versus FYN-SH3-SH2
T1 sequence (P19174 545-749): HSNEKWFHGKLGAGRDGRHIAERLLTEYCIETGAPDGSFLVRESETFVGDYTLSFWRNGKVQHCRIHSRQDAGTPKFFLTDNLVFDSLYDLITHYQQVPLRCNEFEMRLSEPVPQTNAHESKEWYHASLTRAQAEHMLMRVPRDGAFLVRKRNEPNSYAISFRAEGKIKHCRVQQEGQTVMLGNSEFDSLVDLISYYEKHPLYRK

[3] = biological target: human FYN SH3-SH2 (Homo sapiens, UniProt P06241)
human FYN SH3-SH2, sequence (P06241 82-248): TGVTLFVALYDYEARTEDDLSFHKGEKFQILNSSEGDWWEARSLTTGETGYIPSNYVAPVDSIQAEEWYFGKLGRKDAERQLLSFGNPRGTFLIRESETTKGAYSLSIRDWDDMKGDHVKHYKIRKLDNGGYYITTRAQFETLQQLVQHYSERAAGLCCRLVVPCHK

human LCK SH3-SH2, sequence (P06239 58-230): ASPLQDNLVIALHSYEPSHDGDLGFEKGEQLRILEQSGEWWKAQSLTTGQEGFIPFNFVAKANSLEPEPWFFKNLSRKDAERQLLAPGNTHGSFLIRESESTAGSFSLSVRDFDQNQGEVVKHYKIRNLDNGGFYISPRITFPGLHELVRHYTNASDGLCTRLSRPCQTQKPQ

CC(C)[C@H](NC(=O)[C@H](CCCNC(=N)N)NC(=O)[C@H](Cc1c[nH]cn1)NC(=O)CNC(=O)[C@@H]1CCCN1C(=O)[C@@H]1CCCN1C(=O)[C@@H]1CCCN1C(=O)[C@@H]1CCCN1C(=O)[C@H](CCCNC(=N)N)NC(=O)[C@H](Cc1c[nH]cn1)NC(=O)[C@H](CO)NC(=O)[C@@H]1CCCN1C(=O)[C@H](C)NC(=O)[C@H](CCC(N)=O)NC(=O)[C@H](CO)NC(=O)[C@H](CCCNC(=N)N)NC(=O)[C@H](Cc1c[nH]cn1)NC(=O)CNC(=O)[C@@H]1CCCN1C(=O)[C@@H]1CCCN1C(=O)[C@@H]1CCCN1C(=O)[C@@H]1CCCN1C(=O)[C@@H]1CCCN1C(=O)[C@H](Cc1c[nH]cn1)NC(=O)CCCC[C@@H]1SC[C@@H]2NC(=O)N[C@@H]21)C(=O)N[C@@H](CCC(N)=O)C(=O)O [CD2-281-305] (Biotin-HPPPPPGHRSQAPSHRPPPPGHRVQ-OH)
Kd [1]: > 1 mM

CC(C)C[C@H](NC(=O)[C@@H]1CCCN1C(=O)[C@@H]1CCCN1C(=O)CNC(=O)[C@H](CCCCN)NC(=O)[C@H](CCC(N)=O)NC(=O)CCCC[C@@H]1SC[C@@H]2NC(=O)N[C@@H]21)C(=O)N1CCC[C@H]1C(=O)N[C@@H](CCCNC(=N)N)C(=O)N1CCC[C@H]1C(=O)N[C@@H](CCCNC(=N)N)C(=O)N[C@H](C(=O)N[C@@H](CCC(N)=O)C(=O)N1CCC[C@H]1C(=O)N[C@@H](CCCCN)C(=O)N1CCC[C@H]1C(=O)N1CCC[C@H]1C(=O)N[C@@H](Cc1c[nH]cn1)C(=O)NCC(=O)O)C(C)C [CD2-322] (Biotin-QKGPPLPRPRVQPKPPHG-OH)
Kd [1]: > 1 mM

CC(C)C[C@H](NC(=O)[C@@H](NC(=O)[C@H](CC(=O)O)NC(=O)[C@@H](NC(=O)[C@H](Cc1ccc(OP(=O)(O)O)cc1)NC(=O)[C@H](CC(=O)O)NC(=O)[C@H](CO)NC(=O)[C@H](CC(N)=O)NC(=O)[C@H](CO)NC(=O)[C@H](CC(N)=O)NC(=O)CCCC[C@@H]1SC[C@@H]2NC(=O)N[C@@H]21)C(C)C)C(C)C)C(=O)N1CCC[C@H]1C(=O)O [EAT-2 127] (Biotin-NSNSD[pY]VDVLP-OH)
fold increase in affinity of PLC-γ1 compared with FYN binding [2]: 30 fold
FYN binding, fold weaker than to the CD244 ITSM ([3]; ratio of SPR affinities, relative to CD244 ITSM 1 peptide): ~ 5 fold

Biotin-KQFQP[pY]FIPIN-OH [CTLA-4, reference compound]
FYN-SH3-SH2 binding to immobilised peptide (in words) ([3]; SPR, 37 °C, biotinylated peptide on streptavidin chip): Negligible binding

Reference: PMC2757176 (The Journal of biological chemistry, 2009)
